# From PubChem BioAssay AID1257 (The Scripps Research Institute Molecular Screening Center, 2008)
# The list shows a part of the results. Calls of active or inactive are those of the source.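 The calls were made as follows: active = mean inhibition of triplicate wells above the hit cutoff set in the primary screen (cut at about 17% in these data); inactive = the rest.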
# Target: Neuropeptide Y receptor type 2 (Homo sapiens) (UniProt P49146)
# Experiment: NPY-Y2 receptor antagonists, retest of hits, confirmation, HEK293-CNG cells, membrane potential fluorescence, triplicate (AID 1257);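 also: 0% = DMSO with NPY challenge and 100% = BIIE0246 high control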
# Conditions: HEK293 NPY-Y2 CNG channel, at 2.8 µM, hits give high values
# Procedure, shortened: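 assay system = NPY-Y2 HEK293-CNG cells | times = NPY exposure 60 min at room temperature | technique = voltage-sensitive dye fluorescence | read-out = 30-min to baseline fluorescence ratio, control-normalized | control set = high BIIE0246, low DMSO | repeats = three replicates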
# Neuropeptide Y receptor type 2 (Homo sapiens), sequence (P49146 whole entry, looked up): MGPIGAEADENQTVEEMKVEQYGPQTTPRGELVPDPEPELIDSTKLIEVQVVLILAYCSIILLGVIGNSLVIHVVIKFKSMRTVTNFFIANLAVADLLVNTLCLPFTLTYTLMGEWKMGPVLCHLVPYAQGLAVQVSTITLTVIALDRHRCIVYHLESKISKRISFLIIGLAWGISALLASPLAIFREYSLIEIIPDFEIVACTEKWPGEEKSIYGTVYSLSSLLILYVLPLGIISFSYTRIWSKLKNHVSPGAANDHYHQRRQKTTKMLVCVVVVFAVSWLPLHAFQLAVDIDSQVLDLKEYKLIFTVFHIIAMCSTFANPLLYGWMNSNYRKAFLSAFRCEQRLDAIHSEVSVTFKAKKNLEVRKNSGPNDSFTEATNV
row,SMILES,inhibition
1,Cc1ccc(C2=NN(C)c3nc4ccccc4n3C2)cc1,4.08% (inactive)
2,CCCCC(O)(CCCC)C(=O)NN(C(=O)CCl)c1ccccc1,6.12% (inactive)
3,COc1ccc(/C=C/C(=O)NC(=S)NN2CCCCC2c2cccnc2)cc1 (centres undefined),63.5% (active)
4,Cc1ccc(NC(=O)CN2CCC3(O)CCCCC3C2c2ccc3c(c2)OCO3)c(C)c1 (centres undefined),7.05% (inactive)
5,Cc1cc(C(=O)OCC(=O)N2c3ccccc3NC(=O)C2(C)C)c(C)n1-c1ccccc1,17.1% (inactive)
6,N#Cc1ccc(N2Cc3ccccc3/C2=N/C(=O)Nc2ccc(Cl)cc2)cc1,144% (active)
7,COc1ccc(/C(N)=N/OC(=O)CCCc2ccccc2)cc1,8.36% (inactive)
8,Cc1ccc(CCC(=O)Nc2ncc(Cc3cc(Cl)ccc3Cl)s2)o1,28.3% (active)
9,C=CCNCCCCOc1ccccc1,-1.34% (inactive)
10,CCOc1ccc(S(=O)(=O)N/N=C(\C)c2ccc(Cl)c(Cl)c2Cl)cc1,16% (inactive)
11,CCCc1nc(SCC(=O)Nc2ccccc2OC)c2c(=O)n(C)c(=O)n(C)c2n1,9.29% (inactive)
12,Cc1ccccc1N1CCN(CCCOc2ccc3c(C)cc(=O)oc3c2)CC1,21.9% (active)
13,O=C(Oc1ccccc1)Oc1ccc2c(c1)oc(=O)c1ccccc12,6.38% (inactive)
14,O=S(=O)(Cc1cc(Sc2ccccc2)nc(-c2ccccc2)n1)c1ccccc1,7.19% (inactive)
15,CCOc1ccc(C(O)Cn2c(=N)n(CCN3CCCCC3)c3ccccc32)cc1 (centres undefined),14.8% (inactive)
16,c1ccc(-c2cc3c(NCC4COc5ccccc5O4)ncnc3s2)cc1 (centres undefined),15.2% (inactive)
17,COc1ccc(NC(=O)/C(Cl)=C(/Cl)S(=O)Cc2ccc(C)cc2)cn1 (centres undefined),60.8% (active)

row,SMILES,inhibition
1,O=C(CC(O)(C(F)(F)F)C(F)(F)F)Nc1ccc(Cl)c(Cl)c1,8.21% (inactive)
2,COc1ccc(-c2noc(COc3ccc(Cl)c(C)c3)n2)cc1,32.4% (active)
3,Cc1cccc(OCC(O)Cn2c(=N)n(CCN3CCOCC3)c3ccccc32)c1 (centres undefined),6.36% (inactive)
4,O=C1CC(c2cccc(Cl)c2)CC(O)=C1C=Nc1ccccc1 (centres undefined),16.5% (inactive)
5,O=C(Nc1nnc(SCc2c(Cl)cccc2Cl)s1)C1CCCO1 (centres undefined),15.9% (inactive)
6,N#Cc1ccc(C(c2nnnn2CCc2ccccc2)N2CCCCCC2)cc1 (centres undefined),7.32% (inactive)
7,CCCCCNC(=O)Cc1ccc(OC)cc1,-1.6% (inactive)
8,CCOC(=O)C(C)Sc1nc2ccccc2c(=O)n1CC1CCCCC1 (centres undefined),8.48% (inactive)
9,Cc1ccccc1OC(=O)Cn1c(C(F)(F)F)nc2ccccc21,3.55% (inactive)
10,COC(=O)c1ccc(CSc2nc3cc(Cl)ccc3o2)cc1,12.9% (inactive)
11,Cc1ccc(S(=O)(=O)N(Cc2ccc(Cl)cc2)c2ccccc2C(=O)NCc2cccnc2)cc1,21.4% (active)
12,CN(C)Cc1ccc(F)cc1Sc1cc(Cl)ccc1Cl,9.81% (inactive)
13,COc1ccc(-c2nc3ccccc3n2CCC(C)C)cc1OC,7.79% (inactive)
14,COc1cccc(-c2ccc(C#N)c(SCC(=O)NCCc3ccc(Cl)cc3)n2)c1,23.6% (active)
15,Cc1cc(C)nc(-n2ncc3c2CC(c2ccc(C(C)C)cc2)CC3=O)n1 (centres undefined),24.2% (active)
16,N=c1n(Cc2ccc(Cl)cc2)c2ccccc2n1CC(O)c1ccco1 (centres undefined),17.8% (active)
17,CC12CN(Cc3ccccc3)CC(C)(CN(Cc3ccccc3)C1)C2=NO,10.7% (inactive)
